Data taken from ChEMBL document CHEMBL1140308, “A new synthetic agent with potent but selective cytotoxic activity against cancer” (2005).

Assays:
Format in all cases: functional
HCT-116 [1] = assay: Concentration required to cause lethality in human colon cancer HCT116 cell line by 50% after 120 hours; determined by MTT assay; conditions: HCT-116, 120 h
Summary of the method: (§1)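 Cells (DMEM for HCT-116, SK-MEL-2, A549; RPMI 1640 for HL-60, MCF-7; 10% FBS) were seeded at 1000-1500 per well and precultured 1 day. Methanesulfonate-salt drug was added as 10-fold serial dilutions from a 2 μM working solution, six wells per concentration. MTT absorbance was read at 544 nm after 120 h at 37 °C against T0 plates. LC50 is 50% reduction of initial cell number; values are the mean of ≥3 independent determinations.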

A549 [2] = assay: Concentration required to cause lethality in human […] lung cancer A549 cell line by 50% after 120 hours; determined by MTT assay; conditions: A549, 120 h; summary of the method: as §1
HL-60 [3] = assay: Concentration required to inhibit the growth of human leukemia cancer HL-60 cell line by 50% after 120 hours; determined by MTT assay; conditions: HL-60, 120 h
Summary of the method: (§2)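 Cells (A549, HCT-116, SK-MEL-2 in DMEM; HL-60, MCF-7 in RPMI 1640; 10% FBS) seeded at 1000-1500/well, six wells per concentration, and precultured 1 day. Added 2 µM working solution and 10-fold serial dilutions, or vehicle. MTT read at 544 nm after 120 h at 37 °C, with T0 reference plates. GI50 is 50% of control growth; ≥3 independent runs.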

HL-60 [4] = assay: Concentration required to cause lethality in human leukemia cancer HL-60 cell line by 50% after 120 hours; determined by MTT assay; conditions: HL-60, 120 h; summary of the method: as §1
HCT-116 [5] = assay: Concentration required to inhibit the growth of human colon cancer HCT116 cell line by 50% to initial after 120 hours; determined using MTT assay; conditions: HCT-116, 120 h
SK-MEL-2 [6] = assay: Concentration required to cause lethality in human malenoma cancer SK-MEL-2 cell line by 50% after 120 hrs; determined by MTT assay; conditions: SK-MEL-2, 120 h; summary of the method: as §1
A549 [7] = assay: Concentration required to inhibit human […] lung cancer A549 cell growth by 50% after 120 hours; determined by MTT assay; conditions: A549, 120 h; summary of the method: as §2
SK-MEL-2 [8] = assay: Concentration required to inhibit the growth of human malenoma cancer SK-MEL-2 cell line by 50% after 120 hours; determined by MTT assay; conditions: SK-MEL-2, 120 h; summary of the method: as §2
MCF7 [9] = assay: Concentration required to cause lethality in human breast cancer MCF-7 cell line by 50% after 120 hours; determined by MTT assay; conditions: MCF7, 120 h; summary of the method: as §1
MCF7 [10] = assay: Concentration required to inhibit the growth of human breast cancer MCF-7 cell line by 50% after 120 hours; determined by MTT assay; conditions: MCF7, 120 h; summary of the method: as §2
A549 [11] = assay: Concentration required for inhibition of human […] lung cancer A549 cell growth by 50%, after 120 hours; determined by MTT assay; conditions: A549, 120 h; summary of the method: as §2

SMILES | LC50 (HCT-116 [1]) [nM] | LC50 (A549 [2]) [nM] | GI50 (HL-60 [3]) [nM] | LC50 (HL-60 [4]) [nM] | GI50 (HCT-116 [5]) [nM] | LC50 (SK-MEL-2 [6]) [nM] | GI50 (A549 [7]) [nM] | GI50 (SK-MEL-2 [8]) [nM] | LC50 (MCF7 [9]) [nM] | GI50 (MCF7 [10]) [nM] | GI50 (A549 [11]) [nM] | CC50 (HL-60 [4]; read-out: LC50 (the source's name)) [nM]
COc1ccc2nc3cc(Cl)ccc3c(NCCCN3CCN(CCCNc4ccc5ncn6c7ccccc7c(=O)c4c56)CC3)c2c1 | > 1000 | > 1000 | 400 | > 1000 | 3.8 | > 1000 | 8 | 300 | > 1000 | 400 | – | –
CN(CCCNc1ccc2ncn3c4ccccc4c(=O)c1c23)CCCN1C(=O)c2cccc3cc([N+](=O)[O-])cc(c23)C1=O | 220 | 500 | 120 | 500 | 8 | > 1000 | 25 | 150 | > 1000 | 50 | – | –
Nc1cc2c3c(cccc3c1)C(=O)N(CCCN1CCN(CCCNc3ccc4ncn5c6ccccc6c(=O)c3c45)CC1)C2=O | 80 | 100 | 5 | 450 | 2.2 | 750 | – | 15 | > 1000 | 32 | 2.5 | –
O=C1c2cccc3cc([N+](=O)[O-])cc(c23)C(=O)N1CCCN1CCN(CCCNc2ccc3ncn4c5ccccc5c(=O)c2c34)CC1 | 32 | 35 | 3.5 | 33 | 0.5 | 60 | 0.6 | 4 | > 1000 | 3.2 | – | –
CN(C)CCN1C(=O)c2cccc3cc([N+](=O)[O-])cc(c23)C1=O [MITONAFIDE] | – | – | 45 | – | 250 | – | 65 | 150 | – | 245 | – | 400
